Data: ChEMBL document CHEMBL1221317, “S-benzylisothiourea derivatives as small-molecule inhibitors of indoleamine-2,3-dioxygenase” (Bioorg Med Chem Lett, 2010)
The source made the active and inactive calls. The calls are words filed in the database; no cut-off is given here.

Assays:
[1] = target: T1, Indoleamine 2,3-dioxygenase 1 (Homo sapiens, UniProt P14902); assay: Inhibition of indoleamine-2,3-dioxygenase
In short: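 Recombinant IDO, in 50 mM potassium phosphate buffer (pH 6.5) with 20 mM neutralized ascorbic acid, catalase, methylene blue and L-Trp. Incubated at 37 °C for 60 min, then stopped with 30% (w/v) trichloroacetic acid and heated at 50 °C for 15 min. After centrifugation, the supernatant was mixed with 2% (w/v) p-dimethylaminobenzaldehyde in acetic acid to detect kynurenine colorimetrically.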
Target sequence in this assay (P14902 whole entry): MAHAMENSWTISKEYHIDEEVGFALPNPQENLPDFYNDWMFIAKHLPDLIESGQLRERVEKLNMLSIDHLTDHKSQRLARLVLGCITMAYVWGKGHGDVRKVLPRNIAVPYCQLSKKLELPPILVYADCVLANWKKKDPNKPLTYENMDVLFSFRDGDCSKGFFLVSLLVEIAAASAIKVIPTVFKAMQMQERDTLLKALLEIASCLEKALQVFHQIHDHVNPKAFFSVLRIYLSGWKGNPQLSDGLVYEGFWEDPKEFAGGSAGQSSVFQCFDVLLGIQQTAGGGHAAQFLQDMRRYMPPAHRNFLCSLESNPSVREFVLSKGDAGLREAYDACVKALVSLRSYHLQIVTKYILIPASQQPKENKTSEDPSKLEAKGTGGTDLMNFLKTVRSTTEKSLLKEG

[2] = target: T1, Indoleamine 2,3-dioxygenase 1; assay: Inhibition of indoleamine-2,3-dioxygenase in human A431 cells assessed as inhibition of IFN-gamma-stimulated kynurenine production; format: cell-based, A-431
In short: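 A431 cells (2.0 × 10⁵ cells/mL) were seeded and grown overnight. Serial DMSO dilutions of compound were added and incubated for 24 h more. Then 7% (v/v) aqueous trichloroacetic acid and 2% (w/v) p-dimethylaminobenzaldehyde in acetic acid (2:5) were added, and the kynurenine-derived yellow colour was read at 460 nm.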
Target sequence in this assay (P14902 whole entry): as above

A-431 = assay: Inhibition of indoleamine-2,3-dioxygenase expression in human A431 cells at 10 uM; format: functional, cell-based
In short: (§1)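 A431 cells were precultured for 24 h, given fresh medium, and treated with compound with or without IFN-γ (5 ng/ml). Culture media and cell extracts were then collected. IDO and α-tubulin in the lysates were detected by western blot, and kynurenine concentration was measured in the culture medium.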

[3] = target: T1, Indoleamine 2,3-dioxygenase 1; assay: Inhibition of indoleamine-2,3-dioxygenase in human A431 cells assessed as inhibition of IFN-gamma-stimulated kynurenine production at 10 uM; format: cell-based; conditions: A-431; in short: as §1
Target sequence in this assay (P14902 whole entry, looked up): as the sequence (P14902 whole entry) above

Row | Structure (SMILES) | IC50 [1] [µM] | IC50 [2] [µM] | inhibition (A-431) | inhibition [3]
1 | CC(C)(C)c1ccc(CSC(=N)N)cc1 | > 100 | > 20 | – | –
2 | N=C(N)SCc1ccccc1 | 61 | > 10 | – | –
3 | Cc1ccc(CSC(=N)N)cc1 | 30 | 6.8 | – | –
4 | N=C(N)SCc1ccc(Br)cc1 | 1.3 | 0.8 | – | –
5 | N=C(N)SCc1ccc(F)cc1 | 13 | 2 | – | –
6 | CSC(=N)NCCc1ccc(Cl)cc1 | > 100 | > 20 | – | –
7 | N=C(N)SCc1cccc(Cl)c1 | 4.6 | 1.4 | – | –
8 | N=C(N)SCc1ccc(Cl)cc1Cl | 0.4 | 1.1 | – | –
9 | COc1ccc(CS)cc1 | 1.4 | 9.4 | – | –
10 | SCc1ccccc1 [BENZENEMETHANETHIOL] | 1.7 | 13 | – | –
11 | NCc1ccc(Cl)cc1 | > 100 | > 20 | – | –
12 | SCc1ccc(Cl)c(Cl)c1 | 0.1 | 1.1 | – | –
13 | N=C(N)SCc1ccc(C(=O)c2ccccc2)cc1 | > 100 | > 20 | – | –
14 | O=S(=O)(O)c1ccc(Cl)cc1 | > 100 | > 20 | – | –
15 | N=C(N)SCc1ccccc1Cl | 10 | 4.8 | – | –
16 | NC(=S)NCCc1ccc(Cl)cc1 | 100 | > 20 | – | –
17 | Cc1ccc(CS)cc1 | 1.3 | 6.5 | – | –
18 | N=C(N)SCc1ccc(Cl)c(Cl)c1 | 17 | 7.3 | – | –
19 | CC(C)c1ccc(CSC(=N)N)cc1 | > 100 | > 20 | – | –
20 | Fc1ccc(CS)cc1 | 1.8 | 1.9 | – | –
21 | CCc1ccc(CSC(=N)N)cc1 | 16 | 2.5 | – | –

Row | Structure (SMILES) | IC50 [1] [µM] | IC50 [2] [µM] | inhibition (A-431) | inhibition [3]
22 | CSC(=N)Nc1ccc(Cl)cc1 | > 100 | > 20 | – | –
23 | O=S(O)c1ccc(Cl)cc1 | > 100 | > 20 | – | –
24 | NCCc1ccc(Cl)cc1 | > 100 | > 20 | – | –
25 | N=C(N)SCCc1ccccc1Cl | > 100 | > 20 | – | –
26 | C/N=C(\NC)SCc1ccc(Cl)cc1 | 21 | > 20 | – | –
27 | N=C(N)SCCc1cccc(Cl)c1 | > 100 | > 20 | – | –
28 | SCc1ccc(Cl)cc1 | 3.2 | 1.1 | – | –
29 | SCc1ccccc1Cl | 1.2 | 15 | – | –
30 | CS(=O)(=O)c1ccc(CSC(=N)N)cc1 | > 100 | > 10 | – | –
31 | OCc1ccc(Cl)cc1 | > 100 | > 20 | – | –
32 | NC(=S)Nc1ccc(Cl)cc1 | > 100 | > 20 | – | –
33 | N=C(N)SCc1ccc(C(F)(F)F)cc1 | 2.6 | 1.2 | – | –
34 | COc1ccc(CSC(=N)N)cc1 | 52 | 10 | – | –
35 | N=C(N)SCc1ccc(C(=O)O)cc1 | > 100 | > 20 | – | –
36 | Sc1ccc(Cl)cc1 | 1.9 | > 20 | – | –
37 | N=C(N)SCCc1ccc(Cl)cc1 | 57 | > 20 | – | –
38 | N=C(N)SCc1ccc(Cl)cc1 | 2.2 | 0.6 | inactive | Active
39 | N#Cc1ccc(CSC(=N)N)cc1 | 19 | 2.6 | – | –
40 | SCc1ccc(Cl)cc1Cl | 3.5 | 4.6 | – | –
41 | NC(=O)NCc1ccc(Cl)cc1 | > 100 | > 20 | – | –
42 | N=C(N)SCc1ccc([N+](=O)[O-])cc1 | 11 | 2.2 | – | –
